APOBEC3G inh: APOBEC3G DNA deaminase inhibitors, primary screen, biochemical, fluorescence, single-stranded DNA substrate, uHTS; DNA dC->dU-editing enzyme APOBEC-3G (Homo sapiens), Q9HC16; recombinant A3G, ssDNA deamination FAM/TAMRA fluorescence; inhibition, % at 20 µM; 330,000 tested, 0.28% active; AID 493012, 2011;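 active = inhibition of at least 40% at 20 µM, with no more than 30% in the related APOBEC3A deaminase screen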
A3A deaminase: APOBEC3A ssDNA deaminase inhibitors, primary screen, selectivity assay for APOBEC3G inhibitor project, biochemical, FAM/TAMRA oligo cleavage fluorescence | recombinant A3A, FAM/TAMRA ssDNA deamination fluorescence | DNA dC->dU-editing enzyme APOBEC-3A (Homo sapiens), P31941 | inhibition, % at 20 µM | 330,000 tested, 0.41% active;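 active = at least 40% inhibition at 20 µM here, with at most 30% in a related deaminase screen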
Target sequence (P31941 whole entry, looked up): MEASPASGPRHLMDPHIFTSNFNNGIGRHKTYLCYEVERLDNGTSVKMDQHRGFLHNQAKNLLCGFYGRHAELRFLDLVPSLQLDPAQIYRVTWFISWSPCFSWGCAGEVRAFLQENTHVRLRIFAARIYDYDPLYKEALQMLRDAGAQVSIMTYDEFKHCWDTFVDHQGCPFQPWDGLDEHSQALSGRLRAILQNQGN
ABHD5 PLIN5 PPI: ABHD5-PLIN5 interaction inhibitors, primary screen, cell lysate, split luciferase complementation, luminescence; Perilipin-5 (Homo sapiens) + 1-acylglycerol-3-phosphate O-acyltransferase ABHD5 (Homo …; Split G. princeps luciferase complementation, 4 h; inhibition, % at 4 µM; 360,000 tested, 0.78% active;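 active = inhibition above the mean inhibition across every tested compound plus 3 SD, cut at about 22% in these data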
FN deposition inh: inhibitors of fibronectin matrix deposition, primary screen, AH1F cells, Alexa488-fibronectin fluorescence, plate reader; 350,000 tested, 0.086% active; AH1F fibroblasts, overnight; inhibition, % at 12.6 µM;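 active = mean inhibition across replicates of 30% or more, regardless of how many single replicates reach that level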
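Measured by – fluorescence 485/525 nm · System – AH1F fibroblast monolayer, labelled fibronectin deposition · Amount – 10000 cells per well · Buffer or medium – serum-reduced DMEM (2% serum) · Doses – single dose, pinned · Also added – fluorescent fibronectin at 24 nM final · Schedule – 1 h cell attachment, overnight exposure to compound and label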
A3A conf: APOBEC3A deaminase inhibitors, retest, confirmation, selectivity assay for APOBEC3G inhibitor project, biochemical, single concentration, fluorescence readout | 1,400 tested, 63% active | inhibition, % at 20 µM | shares compounds with A3A deaminase | recombinant A3A, ssDNA deaminase UDG fluorescence assay;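 active = inhibition reaching a set limit, 80% of the first screen's cutoff, at 20 µM in any replicate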
UDG ctr A3A: E. coli UDG inhibitors, confirmation, counter-screen for APOBEC3A inhibitor project, biochemical, single concentration, fluorescence, FAM/TAMRA oligo; UDG counterscreen, FAM/TAMRA uracil oligo fluorescence; AID 504714, 2011; inhibition, % at 20 µM; shares compounds with A3A deaminase; 1,000 tested, under 10 active; call rule not given here
Each line names hits and unclear results; the compound was inactive in the other large screens (follow-up assays come after a bar, where shown). In the library only some 1.2% were active in any assay of this set; here they are far more common.

CSc1cccc(NC(=O)C2CC(=O)N(Cc3ccccc3)C2)c1 (configuration not stated)	A3A deaminase 52 | A3A conf inactive
CC(C)(C)c1cc(C(=O)NNC(=O)Nc2ccccc2)n(Cc2ccccc2)n1	A3A deaminase 61 | A3A conf inactive | UDG ctr A3A inactive
Cc1ccc(-c2nnn(CC(=O)Nc3ccc(S(=O)(=O)N4CCC(C)CC4)cc3)n2)cc1	none (no result: FN deposition inh)
CO[C@@H]1CN(C)C(=O)c2ccc(NC(C)=O)cc2OC[C@H](C)N(C(=O)Cc2cccnc2)C[C@H]1C	none (no result: APOBEC3G inh, A3A deaminase, ABHD5 PLIN5 PPI)
CC(C)CCOCC(O)CCC(=O)NNC(=S)Nc1ccccc1 (configuration not stated)	A3A deaminase 92.1 | A3A conf inactive | UDG ctr A3A inactive
CCOC(=O)c1c(NC(=O)OC)sc2c1CCC2	A3A deaminase 54.1 | A3A conf inactive | UDG ctr A3A inactive
CCC[C@@H](CN1CCC[C@H]1CN1C(N)=NC[C@@H]1Cc1ccccc1)N1C[C@@H](Cc2ccccc2)N(CCCC2CCCC2)C1=N	none (no result: FN deposition inh)
CC(=O)C1=C(O)C(=O)N(c2ccc(C)cc2)C1c1ccc([N+](=O)[O-])cc1 (configuration not stated)	none
CCn1c(C)[n+](CC)c2ccc(C(=O)N(C)c3ccccc3)cc21	A3A deaminase 70.8 (no result: FN deposition inh) | A3A conf 80.4 | UDG ctr A3A inactive
CCCC(=O)Nc1ccc2c(c1)OC[C@H](C)N(C(=O)c1ccccc1F)C[C@@H](C)[C@@H](OC)CN(C)C2=O	none (no result: APOBEC3G inh, A3A deaminase, ABHD5 PLIN5 PPI)
CCOC(=O)CC(NS(=O)(=O)c1ccc(OC)c(OC)c1)c1cccc([N+](=O)[O-])c1 (configuration not stated)	none
C[n+]1cccc(C(=O)Nc2ccccc2)c1	A3A deaminase 70 | A3A conf 57 | UDG ctr A3A inactive
Cc1ccc(Nc2nc(-c3ccc(S(=O)(=O)N4CCCC4)cc3)cs2)cc1C	A3A deaminase 87.4 (no result: FN deposition inh) | A3A conf inactive | UDG ctr A3A inactive
COc1cccc(NC(=O)c2ccc[n+](C)c2)c1	A3A deaminase 77 | A3A conf 75 | UDG ctr A3A inactive
O=c1cc(CSc2nnc(-c3cccs3)n2Cc2ccccc2)nc2sc3ccccc3n12	A3A deaminase 47 | A3A conf inactive
CC[n+]1c(/C=C/C=C/N(C(C)=O)c2ccccc2)sc2ccccc21	none (no result: FN deposition inh)
COCCn1c(N)c(N(Cc2ccccc2)C(=O)C2=COCCO2)c(=O)[nH]c1=O	A3A deaminase 48.8 (no result: FN deposition inh) | A3A conf inactive
CCc1ccc(NC(=O)c2ccc(-n3cncn3)c([N+](=O)[O-])c2)cc1	A3A deaminase 41.1 | A3A conf inactive
Cc1ccccc1-c1ccc([C@@H]2[C@H](CO)N3C(=O)CN(C(=O)NC4CCCC4)C[C@@H]23)cc1	none (no result: APOBEC3G inh, A3A deaminase, ABHD5 PLIN5 PPI)
CCCC(=O)Nc1ccc2c(c1)C(=O)N(C)[C@H]1CC[C@H](CC(=O)OC)O[C@@H]1CO2	none (no result: APOBEC3G inh, A3A deaminase, ABHD5 PLIN5 PPI)
Nn1c(SCC(=O)Nc2ccc3c(c2)OCCO3)nnc(CCC(=O)O)c1=O	A3A deaminase 74 | A3A conf 60 | UDG ctr A3A inactive
CCOC(=O)N1CCN(C(=O)/C(=C/c2ccc(OC)c(OC)c2)NC(=O)c2ccccc2)CC1	none
O=C(NCc1ccccc1Cl)c1cc(=O)[nH]c2ccccc12	A3A deaminase 51.6 | A3A conf inactive
CC(C)(C)N(Cc1ccccc1)C(=O)CN1C(=O)c2ccccc2C1=O	none
COC(=O)C1=C(C)N(CC2CC2)C(=NCc2cccc(Cl)c2)N[C@H]1c1ccccc1	A3A deaminase 59.2 | A3A conf 44.1
O=Cc1cn(-c2ccccc2)nc1-c1cc2cc(O)ccc2oc1=O	none
COc1ccc(CCNC(=O)C(C)Sc2ccc(C)cc2)cc1OC (configuration not stated)	A3A deaminase 86.3 | A3A conf inactive | UDG ctr A3A inactive
